Measurements pooled from the literature.
In brackets after ≈: the same amount, converted by molar mass.
Organism: Mycobacterium tuberculosis
Observed: microbial growth

O=C(c1cc2ccc(-c3ccccc3)nc2s1)N1CCCC1  IC90 (H37RV; 5 days): > 100 µM
CN(C)C(=O)OCc1cc2[nH]c(=S)n(Cc3cncnc3)c(=O)c2cc1Cl  MIC90 (H37RV): > 100 µM
Nc1c(C(=O)NCc2ccc(F)cc2)sc2ncccc12  IC50 (H37RV): > 100 µM
CO[C@H]1/C=C/O[C@@]2(C)Oc3c(C)c(O)c4c(O)c(c(/C=N/N5CCN(C)CC5)c(O)c4c3C2=O)NC(=O)/C(C)=C\C=C\[C@H](C)[C@H](O)[C@@H](C)[C@@H](O)[C@@H](C)[C@H](OC(C)=O)[C@@H]1C  MIC90 (H37RV): 0.12 µg/mL
O=C(Cc1ccccc1)Nc1cc(-c2ccccn2)nc2nncn12  IC90 (H37RV): 2 µM
COc1ccc(-c2cc(C(F)(F)F)c3c(N)c(C(=O)Nc4cc(C)ccc4C)sc3n2)cc1  IC50 (H37RV): > 100 µM
NCC[C@H](O)C(=O)N[C@@H]1C[C@H](N)[C@@H](O[C@H]2O[C@H](CN)[C@@H](O)[C@H](O)[C@H]2O)[C@H](O)[C@H]1O[C@H]1O[C@H](CO)[C@@H](O)[C@H](N)[C@H]1O  MIC50 (H37RV): 1.2 µg/mL (≈ 2.05 µM)
CCCCCCC#Cc1cncc(-c2nnc(SCc3cc([N+](=O)[O-])cc([N+](=O)[O-])c3)n2CCCN)c1  IC50 (resazurin; ERDMAN): 3.2 µM
O=c1c2cc(Cl)cnc2[nH]c(=S)n1Cc1cccnc1  MIC90 (H37RV): > 100 µM
c1ccc(CCOc2cc(-c3ccccn3)nc3nncn23)cc1  MIC (H37RV): > 100 µM
CC(=O)c1cc(-c2ccoc2)ccc1OCCc1cccc(F)c1  IC50: 0.26 µM
O=C(OCc1cc2[nH]c(=S)n(Cc3cncnc3)c(=O)c2cc1Cl)Oc1ccccc1  MIC90 (H37RV): 1.94 µM
CCN(CC)C(=O)c1sc2ncccc2c1N  IC50 (H37RV): > 100 µM
NC(=O)c1cc(Br)ccc1OCCc1cccc(F)c1  IC50: 2 µM
CCCCCCC#Cc1cncc(-c2nnc(SCc3cc(=O)[nH]c4ccccc34)n2C)c1  IC50 (resazurin; ERDMAN): > 200 µM
FC(F)(F)c1ccc(CCNc2cc(-c3ccccn3)nc3nncn23)cc1  IC90 (H37RV): 0.53 µM
O=c1c2cc(Cl)c(CO)cc2[nH]c(=S)n1Cc1cncc(-c2nnn[nH]2)c1  MIC90 (H37RV): 59.2 µM
Cc1ccc(-c2cc(NCCc3ccc(C(F)(F)F)cc3)n3cnnc3n2)o1  IC90 (H37RV): 0.37 µM
CCCCCCC#Cc1cncc(-c2nnc(SCc3cc(C(F)(F)F)cc(C(F)(F)F)c3)n2CCCN)c1  IC50 (resazurin; ERDMAN): 3.1 µM
NNC(=O)c1ccncc1  MIC90 (H37RA): 0.34 µM
COc1ccc(-c2cc(C(F)(F)F)c3c(N)c(C(=O)N4CCCC4)sc3n2)cc1  IC50 (H37RV): > 50 µM
Clc1ccc(CCNc2cc(-c3ccco3)nc3nncn23)cc1  MIC (H37RV): 4.8 µM (≈ 1.63 µg/mL)
COc1ccc(-c2cc(C(F)(F)F)c3c(N)c(C(=O)N4CCCC4(C)C)sc3n2)cc1  IC50 (H37RV): > 100 µM
COC(=O)OCc1cc2[nH]c(=S)n(Cc3cncnc3)c(=O)c2cc1Cl  MIC90 (H37RV): 1.84 µM
CCC(NC(=O)c1sc2nc(-c3ccc(OC)cc3)cc(C(F)(F)F)c2c1N)c1ccccc1 (centres unmarked)  IC50 (H37RV): 0.55 µM
NNC(=O)c1ccncc1  MIC90 (H37RV): 0.81 µg/mL
CCc1ccc(CCNc2cc(-c3ccccn3)nc3nnc(C4CC4)n23)cc1  MIC (H37RV; 5 days): 17 to 50 µM (≈ 6.54 to 19.2 µg/mL)
COC(=O)OCc1cc2[nH]c(=S)n(Cc3cccnc3)c(=O)c2cc1Cl  MIC90 (H37RV): 3.42 µM
CCCCCCC#Cc1cncc(-c2nnc(SCc3ccc(Cl)cc3)n2CCCN)c1  IC50 (resazurin; ERDMAN): 29 µM
CC(CNc1cc(-c2ccccn2)nc2nncn12)c1ccccc1 (centres unmarked)  MIC (H37RV): 35 µM (≈ 11.6 µg/mL)
CCCCCCC#Cc1cncc(-c2nnc(SC[C@H]3O[C@@H](n4ccc(=O)[nH]c4=O)[C@H](O)[C@@H]3O)n2CCCN)c1  IC50 (resazurin; ERDMAN): > 200 µM
Nc1c(C(=O)Nc2cccnc2)sc2nc(-c3ccccc3)cc(C(F)(F)F)c12  IC50 (H37RV): > 100 µM
CCCCCCC#Cc1cncc(-c2nnc(SCCCn3ccc(=O)[nH]c3=O)n2C)c1  IC50 (resazurin; ERDMAN): 25 µM
CN(C)Cc1cc2[nH]c(=S)n(Cc3cccnc3)c(=O)c2cc1Cl  MIC90 (H37RV): > 100 µM
CCCCCCC#Cc1cncc(-c2nnc(SC[C@H]3O[C@@H](n4ccc(=O)[nH]c4=O)[C@H](O)[C@@H]3O)n2CCO)c1  IC50 (resazurin; ERDMAN): 196 µM
COc1ccc(CCNc2cc(-c3ccccn3)nc3cc(C4CC4)nn23)cc1  MIC (H37RV): 42 µM (≈ 16.2 µg/mL)
COC(=O)c1cc2[nH]c(=S)n(Cc3cccnc3)c(=O)c2cc1Cl  MIC90 (H37RV): > 100 µM
CCCCCCC#Cc1cncc(-c2nnc(SCc3cc([N+](=O)[O-])cc([N+](=O)[O-])c3)n2CCO)c1  IC50 (resazurin; ERDMAN): 1.4 µM
